Data as given in article PMC3178738 (Bioconjugate chemistry, 2011).
“Also recorded” adds a separate entry of the source.

Columns and labels:
[1] = Stability of the aluminum chelates in PBS; format: physicochemical; conditions: chemical stability, pH 7.4, 37 °C
Summary of the method: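 Al–OH and Al–F chelates of the test chelator, made by reacting it with AlCl3 or AlF3, were incubated in PBS, pH 7.4, at 37 °C. Aluminum loss (demetalation) was followed by RP-HPLC at 3 h, 12 h and 24 h.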

[2] = animal studies, cited from earlier work

## AlOH(NODA-MPAA) [compound 2]
[1]; 3 h, RP-HPLC
  demetalation: 23%
[1]; 12 h, RP-HPLC
  demetalation: 61%

## AlF(NODA-MPAA) [compound 3]
[1]
  time stable in PBS: over 24 h
[1]; 24 h, RP-HPLC
  loss of aluminum (demetalation): no detectable loss of aluminum; also recorded: no signs of demetalation

## NODA-MPAA-D-Lys(HSG)-D-Tyr-D-Lys(HSG)-NH2 [IMP485]
[2]; kit formulated IMP485, supporting in vivo stability
  presence in the bone: negligible
[2]; kit formulated IMP485
  clearance from the body: rapid clearance from the body via the kidneys
